Source: ChEMBL document CHEMBL4196142, “Efficacy of Apigenin and Miltefosine Combination Therapy against Experimental Cutaneous Leishmaniasis” (J Nat Prod, 2018)
pEC50: −log10 of the molar value. Blank lines part the entries; values can stand above or below the compound they belong to. Active and inactive are the calls of the source. The rule behind the calls is not given here.

Columns and labels:
[1] = test system: Leishmania amazonensis; experiment: Synergistic antileishmanial activity against stationary-phase Leishmania amazonensis MHOM/BR/75/LTB0016 promastigotes infected in Balb/c mouse assessed as reduction in parasite load at 1 mg/kg, po administered once daily via orogastric tube starting from 7 days post infection for 32 days in presence of 4 mg/kg miltefosine by dilution method relative to control; type: functional; set-up: scale not given: the % may be the effect or the level left
How it was run: (§1)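 Ear infection and daily oral dosing were as for the lesion study in female BALB/c mice, ending at euthanasia on day 32. Infected ears were excised, weighed, minced in Schneider's medium with 10% FCS and serially diluted. Viable parasites per ear were estimated from the highest dilution still growing promastigotes after 7 days at 26 °C. Mean ± SE, n = 5 ears.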

[2] = test system: Mus musculus; experiment: (§2) Hepatotoxicity in Balb/c mouse infected with stationary-phase Leishmania amazonensis MHOM/BR/75/LTB0016 promastigotes assessed as serum ALT level at 2 mg/kg, po administered once daily via orogastric tube for 32 days starting from 7 days post infection measured post last dose (reference value: 88.41 +/- 8.77 U/L); type: toxicity, organism-based; conditions: in vivo
How it was run: (§3)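 Infected female BALB/c mice, dosed orally once daily from day 7 to day 32, had serum AST, ALT and creatinine measured by dry chemistry technology at the PDTIS-FIOCRUZ facility. Mean ± SE, n = 5.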

[3] = test system: Mus musculus; experiment: as §2, with “Renal toxicity” for “Hepatotoxicity”, “creatinine” for “ALT”, “0.61” for “88.41”, “0.06 mg/dl)” for “8.77 U/L)”; type: organism-based; conditions: in vivo; how it was run: as §3
[4] = test system: Mus musculus; experiment: (§4) Renal toxicity in Balb/c mouse infected with stationary-phase Leishmania amazonensis MHOM/BR/75/LTB0016 promastigotes assessed as serum creatinine level at 1 mg/kg, po administered once daily via orogastric tube for 32 days starting from 7 days post infection measured post last dose in presence of 4 mg/kg miltefosine (reference value: 0.61 +/- 0.06 mg/dl); type: organism-based; conditions: in vivo; how it was run: as §3
[5] = test system: Mus musculus; experiment: as §4, with “Hepatotoxicity” for “Renal toxicity”, “AST” for “creatinine”, “161.1” for “0.61”, “20.99 U/L)” for “0.06 mg/dl)”; type: toxicity, organism-based; conditions: in vivo; how it was run: as §3
[6] = test system: Mus musculus; experiment: as §2, with “AST” for “ALT”, “161.1” for “88.41”, “20.99” for “8.77”; type: toxicity, organism-based; conditions: in vivo; how it was run: as §3
[7] = test system: Leishmania amazonensis; experiment: (§5) Synergistic antileishmanial activity against stationary-phase Leishmania amazonensis MHOM/BR/75/LTB0016 promastigotes infected in human THP1-derived macrophages assessed as fractional inhibitory concentration at test compound to miltefosine ratio of 3:2 by serial dilution based light microscopic method; type: functional
How it was run: (§6)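 In the infected THP-1 macrophage fixed-ratio assay, FIC and ∑FIC came from each ratio's EC50 by the modified fixed-ratio isobologram method. Mean ∑FIC was the average of the ∑FICs and was used to classify the interaction; isobolograms were plotted from each ratio's FIC values.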

[8] = test system: Leishmania amazonensis; experiment: Antileishmanial activity against stationary-phase Leishmania amazonensis MHOM/BR/75/LTB0016 promastigotes infected in Balb/c mouse assessed as reduction in parasite load at 2 mg/kg, po administered once daily via orogastric tube starting from 7 days post infection for 32 days by dilution method; type: functional, organism-based; how it was run: as §1
[9] = test system: Leishmania amazonensis; experiment: as §5, with “4:1” for “3:2”; type: functional; how it was run: as §6
[10] = test system: Leishmania amazonensis; experiment: Synergistic antileishmanial activity against stationary-phase Leishmania amazonensis MHOM/BR/75/LTB0016 promastigotes infected in Balb/c mouse assessed as reduction in lesion size at 1 mg/kg, po administered once daily via orogastric tube starting from 7 days post infection for 32 days measured twice weekly during compound dosing in presence of 4 mg/kg miltefosine by caliper method relative to control; type: functional; set-up: scale not given: the % may be the effect or the level left
How it was run: (§7)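 Female BALB/c mice, 10−12 weeks, were infected intradermally in the right ear with 2 × 10^6 stationary-phase promastigotes in 10 μL PBS. From day 7 post-infection, dosing was oral by orogastric tube once daily, seven times per week, until day 32. Compound in DMSO (1% v/v), miltefosine in PBS; controls got vehicle suspension with DMSO 0.2% v/v. Lesion size was read by dial caliper twice weekly; n = 5.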

[11] = test system: Leishmania amazonensis; experiment: as §5, with “2:3” for “3:2”; type: functional; how it was run: as §6
[12] = test system: Leishmania amazonensis; experiment: Antileishmanial activity against stationary-phase Leishmania amazonensis MHOM/BR/75/LTB0016 promastigotes infected in human THP1-derived macrophages at test compound to miltefosine ratio of 1:4 by serial dilution based light microscopic method; type: functional, organism-based
[13] = test system: Leishmania amazonensis; experiment: (§8) Antileishmanial activity against stationary-phase Leishmania amazonensis MHOM/BR/75/LTB0016 promastigotes infected in Balb/c mouse assessed as reduction in lesion size at 2 mg/kg, po administered once daily via orogastric tube starting from 7 days post infection for 32 days measured twice weekly during compound dosing by caliper method; type: functional, organism-based; how it was run: as §7
[14] = test system: Mus musculus; experiment: as §2, with “at 1” for “at 2”, “dose in presence of 4 mg/kg miltefosine” for “dose”; type: toxicity, organism-based; conditions: in vivo; how it was run: as §3
[15] = test system: Leishmania amazonensis; experiment: Antileishmanial activity against stationary-phase Leishmania amazonensis MHOM/BR/75/LTB0016 promastigotes infected in human THP1-derived macrophages at test compound to miltefosine ratio of 3:2 by serial dilution based light microscopic method; type: functional, organism-based
[16] = test system: Leishmania amazonensis; experiment: as §5, with “1:4” for “3:2”; type: functional; how it was run: as §6
[17] = test system: Leishmania amazonensis; experiment: Antileishmanial activity against stationary-phase Leishmania amazonensis MHOM/BR/75/LTB0016 promastigotes infected in human THP1-derived macrophages at test compound to miltefosine ratio of 2:3 by serial dilution based light microscopic method; type: functional, organism-based
[18] = test system: Leishmania amazonensis; experiment: Antileishmanial activity against stationary-phase Leishmania amazonensis MHOM/BR/75/LTB0016 promastigotes infected in human THP1-derived macrophages at test compound to miltefosine ratio of 4:1 by serial dilution based light microscopic method; type: functional, organism-based
[19] = test system: Leishmania amazonensis; experiment: Antileishmanial activity against stationary-phase Leishmania amazonensis MHOM/BR/75/LTB0016 promastigotes infected in human THP1-derived macrophages by serial dilution based light microscopic method; type: functional, organism-based
[20] = test system: Leishmania amazonensis; experiment: Synergistic antileishmanial activity against stationary-phase Leishmania amazonensis MHOM/BR/75/LTB0016 promastigotes infected in human THP1-derived macrophages assessed as fractional inhibitory concentration at apigenin to test compound ratio of 1:4 by serial dilution based light microscopic method; type: functional; how it was run: as §6
[21] = test system: Leishmania amazonensis; experiment: Synergistic antileishmanial activity against stationary-phase Leishmania amazonensis MHOM/BR/75/LTB0016 promastigotes infected in human THP1-derived macrophages assessed as fractional inhibitory concentration at apigenin to test compound ratio of 2:3 by serial dilution based light microscopic method; type: functional; how it was run: as §6
[22] = test system: Leishmania amazonensis; experiment: Antileishmanial activity against stationary-phase Leishmania amazonensis MHOM/BR/75/LTB0016 promastigotes infected in human THP1-derived macrophages at apigenin to test compound ratio of 2:3 by serial dilution based light microscopic method; type: functional, organism-based
[23] = test system: Leishmania amazonensis; experiment: Synergistic antileishmanial activity against stationary-phase Leishmania amazonensis MHOM/BR/75/LTB0016 promastigotes infected in human THP1-derived macrophages assessed as fractional inhibitory concentration at apigenin to test compound ratio of 4:1 by serial dilution based light microscopic method; type: functional; how it was run: as §6
[24] = test system: Mus musculus; experiment: as §4, with “at 8” for “at 1”, “dose” for “dose in presence of 4 mg/kg miltefosine”; type: organism-based; conditions: in vivo; how it was run: as §3
[25] = test system: Leishmania amazonensis; experiment: Antileishmanial activity against stationary-phase Leishmania amazonensis MHOM/BR/75/LTB0016 promastigotes infected in human THP1-derived macrophages at apigenin to test compound ratio of 4:1 by serial dilution based light microscopic method; type: functional, organism-based
[26] = test system: Leishmania amazonensis; experiment: Antileishmanial activity against stationary-phase Leishmania amazonensis MHOM/BR/75/LTB0016 promastigotes infected in human THP1-derived macrophages at apigenin to test compound ratio of 1:4 by serial dilution based light microscopic method; type: functional, organism-based
[27] = test system: Leishmania amazonensis; experiment: as §8, with “at 8” for “at 2”; type: functional, organism-based; how it was run: as §7
[28] = test system: Leishmania amazonensis; experiment: Antileishmanial activity against stationary-phase Leishmania amazonensis MHOM/BR/75/LTB0016 promastigotes infected in human THP1-derived macrophages at apigenin to test compound ratio of 3:2 by serial dilution based light microscopic method; type: functional, organism-based
[29] = test system: Leishmania amazonensis; experiment: Antileishmanial activity against stationary-phase Leishmania amazonensis MHOM/BR/75/LTB0016 promastigotes infected in Balb/c mouse assessed as reduction in parasite load at 8 mg/kg, po administered once daily via orogastric tube starting from 7 days post infection for 32 days by dilution method; type: functional, organism-based; how it was run: as §1
[30] = test system: Mus musculus; experiment: as §2, with “serum AST” for “serum ALT”, “at 8” for “at 2”, “value: 161.1” for “value: 88.41”, “+/- 20.99” for “+/- 8.77”; type: toxicity, organism-based; conditions: in vivo; how it was run: as §3
[31] = test system: Leishmania amazonensis; experiment: Synergistic antileishmanial activity against stationary-phase Leishmania amazonensis MHOM/BR/75/LTB0016 promastigotes infected in human THP1-derived macrophages assessed as fractional inhibitory concentration at apigenin to test compound ratio of 3:2 by serial dilution based light microscopic method; type: functional; how it was run: as §6
[32] = test system: Mus musculus; experiment: as §2, with “at 8” for “at 2”; type: toxicity, organism-based; conditions: in vivo; how it was run: as §3

pEC50 [12]: 6.80 | pEC50 [15]: 5.84 | pEC50 [17]: 6.14 | pEC50 [18]: 5.52 | pEC50 [19]: 5.41
Structure (SMILES): O=c1cc(-c2ccc(O)cc2)oc2cc(O)cc(O)c12 [APIGENIN]
Activity [1]: 95% | Activity [2]: 43.21 U/L | Activity [3]: 0.63 mg/dL | Activity [4]: 0.69 mg/dL | Activity [5]: 115.1 U/L | Activity [6]: 100.5 U/L | FIC50 [7]: 0.37 | Activity [8]: Active | FIC50 [9]: 0.77 | Activity [10]: 75% | FIC50 [11]: 0.18 | Activity [13]: Active | Activity [14]: 53.55 U/L | FIC50 [16]: 0.04

pEC50 [22]: 5.82 | pEC50 [25]: 6.36 | pEC50 [26]: 5.95 | pEC50 [28]: 6.14 | pEC50 [19]: 6.12
Structure (SMILES): CCCCCCCCCCCCCCCCOP(=O)([O-])OCC[N+](C)(C)C [MILTEFOSINE]
FIC50 [20]: 1.5 | FIC50 [21]: 2.03 | FIC50 [23]: 0.58 | Activity [24]: 0.66 mg/dL | Activity [27]: Active | Activity [29]: Active | Activity [30]: 271.1 U/L | FIC50 [31]: 0.96 | Activity [32]: 61.14 U/L
